Assay results: ChEMBL document CHEMBL1150296, “Synthesis and DNA cleaving activity of water-soluble non-conjugated thienyl tetraynes” (Bioorg Med Chem, 2008)
The source made the active and inactive calls. The rule behind the calls is not given here.

Assays:
[1] = tested on: Escherichia coli; assay: Effect on DNA cleavage in ampicillin resistant Escherichia coli DH5alpha transformed pBluescript 2 KS+ DNA assessed as number of colonies at 1 mM after 15 hrs by transformation assay
Procedure, shortened: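 Plasmid DNA (2.0 µg) exposed to tetrayne at 1.0 mM (final DMSO 3.0%) at 37 °C, recovered by ethanol precipitation, redissolved in water and heated 60 °C for 10 min. Heat-shock transformation of competent E. coli (DH5a or JM109) at 42 °C for 1 min, 1 h recovery in LB at 37 °C, plating on ampicillin (100 mg/L) LB agar, 37 °C for 15 h; colonies counted.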

[2] = tested on: Escherichia coli; assay: Induction of Escherichia coli pBluescript 2 KS+ DNA cleavage assessed as increase in nicked form 2 at 1 mM by gel electrophoresis
Procedure, shortened: (§1)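 pBluescript II KS+ (2.0 µg) incubated overnight at 37 °C with tetrayne in 20 µL, final DMSO 3.0%. Level 1.0 mM; 0.1, 0.3, 0.6 mM also run for the dose series. DNA ethanol-precipitated, redissolved, held 60 °C 10 min then 37 °C 30 min, run on 0.7% agarose; ethidium bromide stain, UV imaging of supercoiled, nicked and linear forms.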

[3] = tested on: Escherichia coli; assay: Induction of Escherichia coli pBluescript 2 KS+ DNA cleavage assessed as decrease in form 1 at 1 mM by gel electrophoresis; procedure, shortened: as §1
[4] = tested on: Escherichia coli; assay: Induction of Escherichia coli pBluescript 2 KS+ DNA cleavage assessed as formation of burst star shaped architecture at 1 mM by atomic force microscopy
Procedure, shortened: (§2)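 Plasmid exposed to tetrayne (1.0 mM, 37 °C, 6 h), ethanol-precipitated, pellet taken up in water. Sample spotted on flat mica for 1 min at room temperature, excess water blown off with air, then single DNA molecule shapes imaged by atomic force microscopy.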

[5] = tested on: Escherichia coli; assay: Induction of Escherichia coli pBluescript 2 KS+ DNA cleavage by gel electrophoresis; procedure, shortened: as §1
[6] = tested on: Escherichia coli; assay: Induction of Escherichia coli pBluescript 2 KS+ DNA cleavage assessed as increase in form 3 at 1 mM by gel electrophoresis; procedure, shortened: as §1
[7] = tested on: Escherichia coli; assay: Induction of Escherichia coli pBluescript 2 KS+ DNA cleavage assessed as linear form 3 at 1 mM by atomic force microscopy; procedure, shortened: as §2

Structure (SMILES): COCc1ccccc1C#CC#Cc1cc(CN(C)C)sc1C(O)C#CC#CC(C)(C)C (stereo unspecified)
- Activity [1]: > 1000

Structure (SMILES): COCc1ccccc1C#CC#Cc1cc(C(=O)O)sc1C(=O)C#CC#CC(C)(C)C
- Activity [1]: > 1000

Structure (SMILES): COCc1ccccc1C#CC#Cc1cc(CN(C)C)sc1C(=O)C#CC#CC(C)(C)C
- Activity [2]: Active
- Activity [3]: Active
- Activity [4]: Active
- Activity [5]: Dose-dependent effect
- Activity [6]: Active
- Activity [7]: Active
- Activity [1]: 8

Structure (SMILES): CN(C)C
- Activity [1]: > 1000

Structure (SMILES): COCc1ccccc1C#CC#Cc1cc(C(=O)O)sc1C(O)C#CC#CC(C)(C)C (stereo unspecified)
- Activity [1]: > 1000
